Converted amounts (≈) assume the structure as drawn.
The compounds below were run on Enterobacter cloacae (assay: Antibacterial activity against Enterobacter cloacae SANK 72690). Settings: not given.
Assay type: functional
Method in brief: (§1)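 MIC by agar dilution on Nutrient Agar, following the NCCLS standard dilution method for aerobically growing bacteria.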

MIC	Structure (SMILES)
3.13 µg/mL (≈ 4.4 µM)	CCCCCCCCCC[C@H]1OC(=O)CNC(=O)[C@H]([C@H](C)O)NC(=O)[C@H](CO)NC(=O)[C@H]([C@H](C)CC)NC(=O)[C@H](CC(C)C)N(C)C(=O)[C@@H]1C
> 100 µg/mL	CCCCCC[C@H]1OC(=O)CNC(=O)[C@@H]([C@@H](C)O)NC(=O)[C@H](CO)NC(=O)[C@H]([C@H](C)CC)NC(=O)[C@H](CC(C)C)N(C)C(=O)[C@@H]1C

Each compound was assayed on Escherichia coli (assay: Antibacterial activity against Escherichia coli SANK 70569 (NIHJ JC-2)). Settings: not given.
Assay type: functional
Method in brief: as §1

MIC	Structure (SMILES)
1.56 µg/mL (≈ 2.19 µM)	CCCCCCCCCC[C@H]1OC(=O)CNC(=O)[C@H]([C@H](C)O)NC(=O)[C@H](CO)NC(=O)[C@H]([C@H](C)CC)NC(=O)[C@H](CC(C)C)N(C)C(=O)[C@@H]1C
> 100 µg/mL	CCCCCC[C@H]1OC(=O)CNC(=O)[C@@H]([C@@H](C)O)NC(=O)[C@H](CO)NC(=O)[C@H]([C@H](C)CC)NC(=O)[C@H](CC(C)C)N(C)C(=O)[C@@H]1C

These compounds were tested on Salmonella enteritidis (assay: Antibacterial activity against Salmonella enteritidis SANK 72390). Settings: Salmonella enterica.
Assay type: functional, Salmonella enterica subsp. enterica serovar Enteritidis
Method in brief: as §1

MIC	Structure (SMILES)
3.13 µg/mL (≈ 4.4 µM)	CCCCCCCCCC[C@H]1OC(=O)CNC(=O)[C@H]([C@H](C)O)NC(=O)[C@H](CO)NC(=O)[C@H]([C@H](C)CC)NC(=O)[C@H](CC(C)C)N(C)C(=O)[C@@H]1C
> 100 µg/mL	CCCCCC[C@H]1OC(=O)CNC(=O)[C@@H]([C@@H](C)O)NC(=O)[C@H](CO)NC(=O)[C@H]([C@H](C)CC)NC(=O)[C@H](CC(C)C)N(C)C(=O)[C@@H]1C

What follows are compounds tested on Escherichia coli (assay: Antibacterial activity against Escherichia coli SANK 72290). Settings: not given.
Assay type: functional
Method in brief: as §1

MIC	Structure (SMILES)
1.56 µg/mL (≈ 2.19 µM)	CCCCCCCCCC[C@H]1OC(=O)CNC(=O)[C@H]([C@H](C)O)NC(=O)[C@H](CO)NC(=O)[C@H]([C@H](C)CC)NC(=O)[C@H](CC(C)C)N(C)C(=O)[C@@H]1C
> 100 µg/mL	CCCCCC[C@H]1OC(=O)CNC(=O)[C@@H]([C@@H](C)O)NC(=O)[C@H](CO)NC(=O)[C@H]([C@H](C)CC)NC(=O)[C@H](CC(C)C)N(C)C(=O)[C@@H]1C

What follows are compounds tested on Morganella morganii (assay: Antibacterial activity against Morganella morganii SANK 72990). Settings: not given.
Assay type: functional
Method in brief: as §1

MIC	Structure (SMILES)
> 100 µg/mL	CCCCCCCCCC[C@H]1OC(=O)CNC(=O)[C@H]([C@H](C)O)NC(=O)[C@H](CO)NC(=O)[C@H]([C@H](C)CC)NC(=O)[C@H](CC(C)C)N(C)C(=O)[C@@H]1C
> 100 µg/mL	CCCCCC[C@H]1OC(=O)CNC(=O)[C@@H]([C@@H](C)O)NC(=O)[C@H](CO)NC(=O)[C@H]([C@H](C)CC)NC(=O)[C@H](CC(C)C)N(C)C(=O)[C@@H]1C

Each compound was assayed on Serratia marcescens (assay: Antibacterial activity against Serratia marcescens SANK 72790). Settings: not given.
Assay type: functional
Method in brief: as §1

MIC	Structure (SMILES)
3.13 µg/mL (≈ 4.4 µM)	CCCCCCCCCC[C@H]1OC(=O)CNC(=O)[C@H]([C@H](C)O)NC(=O)[C@H](CO)NC(=O)[C@H]([C@H](C)CC)NC(=O)[C@H](CC(C)C)N(C)C(=O)[C@@H]1C
> 100 µg/mL	CCCCCC[C@H]1OC(=O)CNC(=O)[C@@H]([C@@H](C)O)NC(=O)[C@H](CO)NC(=O)[C@H]([C@H](C)CC)NC(=O)[C@H](CC(C)C)N(C)C(=O)[C@@H]1C

These compounds were tested on Staphylococcus aureus (assay: Antibacterial activity against Staphylococcus aureus SANK 71890 (MRSA)). Settings: not given.
Assay type: functional
Method in brief: as §1

MIC	Structure (SMILES)
12.5 µg/mL (≈ 17.6 µM)	CCCCCCCCCC[C@H]1OC(=O)CNC(=O)[C@H]([C@H](C)O)NC(=O)[C@H](CO)NC(=O)[C@H]([C@H](C)CC)NC(=O)[C@H](CC(C)C)N(C)C(=O)[C@@H]1C

What follows are compounds tested on Enterococcus faecalis (assay: Antibacterial activity against Enterococcus faecalis SANK 71990). Settings: not given.
Assay type: functional
Method in brief: as §1

MIC	Structure (SMILES)
12.5 µg/mL (≈ 17.6 µM)	CCCCCCCCCC[C@H]1OC(=O)CNC(=O)[C@H]([C@H](C)O)NC(=O)[C@H](CO)NC(=O)[C@H]([C@H](C)CC)NC(=O)[C@H](CC(C)C)N(C)C(=O)[C@@H]1C

These compounds were tested on Staphylococcus aureus (assay: Antibacterial activity against Staphylococcus aureus SANK 70668). Settings: not given.
Assay type: functional
Method in brief: as §1

MIC	Structure (SMILES)
6.25 µg/mL (≈ 8.78 µM)	CCCCCCCCCC[C@H]1OC(=O)CNC(=O)[C@H]([C@H](C)O)NC(=O)[C@H](CO)NC(=O)[C@H]([C@H](C)CC)NC(=O)[C@H](CC(C)C)N(C)C(=O)[C@@H]1C

What follows are compounds tested on Proteus vulgaris (assay: Antibacterial activity against Proteus vulgaris SANK 72890). Settings: not given.
Assay type: functional
Method in brief: as §1

MIC	Structure (SMILES)
> 100 µg/mL	CCCCCCCCCC[C@H]1OC(=O)CNC(=O)[C@H]([C@H](C)O)NC(=O)[C@H](CO)NC(=O)[C@H]([C@H](C)CC)NC(=O)[C@H](CC(C)C)N(C)C(=O)[C@@H]1C
> 100 µg/mL	CCCCCC[C@H]1OC(=O)CNC(=O)[C@@H]([C@@H](C)O)NC(=O)[C@H](CO)NC(=O)[C@H]([C@H](C)CC)NC(=O)[C@H](CC(C)C)N(C)C(=O)[C@@H]1C

These compounds were tested on Staphylococcus aureus (assay: Antibacterial activity against Staphylococcus aureus SANK 71790). Settings: not given.
Assay type: functional
Method in brief: as §1

MIC	Structure (SMILES)
6.25 µg/mL (≈ 8.78 µM)	CCCCCCCCCC[C@H]1OC(=O)CNC(=O)[C@H]([C@H](C)O)NC(=O)[C@H](CO)NC(=O)[C@H]([C@H](C)CC)NC(=O)[C@H](CC(C)C)N(C)C(=O)[C@@H]1C

The compounds below were run on Klebsiella pneumoniae (assay: Antibacterial activity against Klebsiella pneumoniae SANK 72490). Settings: not given.
Assay type: functional
Method in brief: as §1

MIC	Structure (SMILES)
1.56 µg/mL (≈ 2.19 µM)	CCCCCCCCCC[C@H]1OC(=O)CNC(=O)[C@H]([C@H](C)O)NC(=O)[C@H](CO)NC(=O)[C@H]([C@H](C)CC)NC(=O)[C@H](CC(C)C)N(C)C(=O)[C@@H]1C
> 100 µg/mL	CCCCCC[C@H]1OC(=O)CNC(=O)[C@@H]([C@@H](C)O)NC(=O)[C@H](CO)NC(=O)[C@H]([C@H](C)CC)NC(=O)[C@H](CC(C)C)N(C)C(=O)[C@@H]1C

Each compound was assayed on Enterobacter cloacae (assay: Antibacterial activity against Enterobacter cloacae 846). Settings: not given.
Assay type: functional
Method in brief: as §1

MIC	Structure (SMILES)
1.56 µg/mL (≈ 2.19 µM)	CCCCCCCCCC[C@H]1OC(=O)CNC(=O)[C@H]([C@H](C)O)NC(=O)[C@H](CO)NC(=O)[C@H]([C@H](C)CC)NC(=O)[C@H](CC(C)C)N(C)C(=O)[C@@H]1C
100 µg/mL (≈ 152 µM)	CCCCCC[C@H]1OC(=O)CNC(=O)[C@@H]([C@@H](C)O)NC(=O)[C@H](CO)NC(=O)[C@H]([C@H](C)CC)NC(=O)[C@H](CC(C)C)N(C)C(=O)[C@@H]1C

These compounds were tested on Pseudomonas aeruginosa (assay: Antibacterial activity against Pseudomonas aeruginosa SANK 73190). Settings: not given.
Assay type: functional
Method in brief: as §1

MIC	Structure (SMILES)
> 100 µg/mL	CCCCCCCCCC[C@H]1OC(=O)CNC(=O)[C@H]([C@H](C)O)NC(=O)[C@H](CO)NC(=O)[C@H]([C@H](C)CC)NC(=O)[C@H](CC(C)C)N(C)C(=O)[C@@H]1C
> 100 µg/mL	CCCCCC[C@H]1OC(=O)CNC(=O)[C@@H]([C@@H](C)O)NC(=O)[C@H](CO)NC(=O)[C@H]([C@H](C)CC)NC(=O)[C@H](CC(C)C)N(C)C(=O)[C@@H]1C

Each compound was assayed on Pseudomonas aeruginosa (assay: Antibacterial activity against Pseudomonas aeruginosa SANK 3719). Settings: not given.
Assay type: functional
Method in brief: as §1

MIC	Structure (SMILES)
> 100 µg/mL	CCCCCCCCCC[C@H]1OC(=O)CNC(=O)[C@H]([C@H](C)O)NC(=O)[C@H](CO)NC(=O)[C@H]([C@H](C)CC)NC(=O)[C@H](CC(C)C)N(C)C(=O)[C@@H]1C
> 100 µg/mL	CCCCCC[C@H]1OC(=O)CNC(=O)[C@@H]([C@@H](C)O)NC(=O)[C@H](CO)NC(=O)[C@H]([C@H](C)CC)NC(=O)[C@H](CC(C)C)N(C)C(=O)[C@@H]1C

These compounds were tested on Pseudomonas aeruginosa (assay: Antibacterial activity against Pseudomonas aeruginosa SANK 73090). Settings: not given.
Assay type: functional
Method in brief: as §1

MIC	Structure (SMILES)
> 100 µg/mL	CCCCCCCCCC[C@H]1OC(=O)CNC(=O)[C@H]([C@H](C)O)NC(=O)[C@H](CO)NC(=O)[C@H]([C@H](C)CC)NC(=O)[C@H](CC(C)C)N(C)C(=O)[C@@H]1C
> 100 µg/mL	CCCCCC[C@H]1OC(=O)CNC(=O)[C@@H]([C@@H](C)O)NC(=O)[C@H](CO)NC(=O)[C@H]([C@H](C)CC)NC(=O)[C@H](CC(C)C)N(C)C(=O)[C@@H]1C
